Insulin prom act: activators of insulin promoter-driven GFP, primary screen, imaging, TRM-6 cells (human fetal islet line), eGFP reporter, cell count; plate-scaled: unstimulated 0, stimulated control 100; activation, % at 2 µM; actives 0.81% (n = 130,000);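 active = activation at 2 µM above a set limit, confirmed on inspection of the cell images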;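 also: share of cells whose green reporter signal exceeds an intensity cutoff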
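Test system: TRM-6 insulin promoter–eGFP reporter cells / Quantity: 1,000 cells per well / Reagent: tamoxifen inducer, 0.75 µM, in seeding medium / Compound dosing: 2 µM final, single concentration / Schedule: overnight tamoxifen, then two-day compound incubation at 37 °C / Measured by: automated fluorescence imaging of paraformaldehyde-fixed, Hoechst-counterstained cells, green channel / Read-out: percent activation from GFP-positive cell fraction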
* marks the source's active call; other numbers are inactive results. The full list was thinned out, with hits kept by preference.

SMILES | Insulin prom act
CC12CN3CC(C)(CN(C1)C3c1ccc3c(c1)OCO3)C2=O (stereo not drawn) | 438*
O=C(CO/N=C/c1cccc([N+](=O)[O-])c1)NC1CCCCCC1 | 450*
O=C(N/C(=C/c1cccs1)C(=O)N1CCCCCC1)c1ccccc1 | 252
Cc1ccc(-c2cc(C(=O)NCC3CCCO3)no2)cc1 (stereo not drawn) | 9
Cc1cccc(Nc2ccccc2C(=O)O)c1C | 5
CNS(=O)(=O)c1ccc(Oc2ccc(S(=O)(=O)NC)cc2)cc1 | -71
COc1cc(/C=C(\C#N)c2nc3ccccc3s2)ccc1OCC(=O)Nc1ccccc1 | 162
COc1ccc(C2=C(SC)CC2=NC(C)(C)C)cc1 | 6
COCCN(C(=O)/C=C/c1ccccc1)c1nnc(-c2cccnc2)s1 | -5
CCc1ccc(C(C(=O)NC(C)(C)CC)N(Cc2ccco2)C(=O)Cn2nnc3ccccc32)cc1 (stereo not drawn) | 360
COc1ccccc1N(CC(=O)Nc1cc(C)on1)S(=O)(=O)c1ccc(Cl)cc1 | -3
COc1ccc([N+](=O)[O-])cc1NC(=O)CC(c1ccccc1)c1ccccc1 | 193
Cc1ccc(S(=O)(=O)N2CCC[C@H]2C(=O)OC(C)C(=O)Nc2ncc(Cl)cc2Cl)cc1 (stereo partly drawn) | -3
COc1ccccc1Oc1nc([N+](=O)[O-])nn1CC(N)=O | -3
Cc1cc2n(n1)SC(Nc1cc(Cl)ccc1Cl)N2 (stereo not drawn) | 0
Cc1ccc(NC(=O)N/C=C/c2ccco2)cc1 | -7
Cc1ccc(N2C(=O)C3C(c4ccccc4)N4CCCN4C3(C)C2=O)cc1 (stereo not drawn) | 0
COc1ccccc1N1CCN(c2nc3c(C)cccn3c(=O)c2C=O)CC1 | 2
COc1ccc(NC2CC(=O)N(c3cccc(C)c3)C2=O)cc1 (stereo not drawn) | 600*
COCC(=O)N(c1ccc(C(C)C)cc1)C1C=CS(=O)(=O)C1 (stereo not drawn) | 422*
COc1ccc(OC)c(NC(=O)CNC(=O)Cn2c(C)cc3ccccc3c2=O)c1 | -10
CC(=O)NC(CCS(C)(=O)=O)C(=O)Nc1nc(C)cs1 (stereo not drawn) | 750*
COC(=O)C1=C(C)Nc2nnnn2C1c1ccccc1Cl (stereo not drawn) | 8
C=CCn1c(COc2cccc3ccc(C)nc23)nnc1SCC(=O)O | 450*
COC(=O)c1cn(C(=O)OC)c2ccccc12 | 226
SMILES | Insulin prom act
CC(=O)c1ccc2cccc3c2c1N=CN3C | 130*
COC(=O)c1nnn(CC(=O)Nc2cccc(OC)c2)c1C(=O)OC | 7
CCCn1c(SCC(=O)Nc2ccc(C(=O)Nc3ccccc3OC)cc2)n[nH]c1=O | 7
O=C1c2ccccc2C(=O)c2c1cccc2N1CCCC1 | 0
O=S(=O)(c1ccc(S(=O)(=O)N(Cc2ccccc2)Cc2ccco2)cc1)N1CCCC1 | 494*
O=C(CSc1nnc(CNc2ccc(F)cc2)n1CC1CCCO1)Nc1ccccc1 (stereo not drawn) | 7
O=C(NCCc1nnc2ccc(NCc3ccc(F)cc3)nn12)c1ccccc1 | -6
CC(=O)Nc1ccc(NC(=O)C(Cc2ccccc2)NC(=O)C2CCCCC2)cc1 (stereo not drawn) | -64
Cc1noc(NS(=O)(=O)c2ccc(NC(=O)Nc3ccc(Cl)c(Cl)c3)cc2)c1C | -75
O=C(NCCN1CCOCC1)c1cc(S(=O)(=O)NCCCN2CCCC2=O)ccc1Cl | 0
CCN1C/C(=C\c2cccc([N+](=O)[O-])c2)C(=O)/C(=C/c2cccc([N+](=O)[O-])c2)C1 | -100
CC1CC(C)CN(S(=O)(=O)c2ccc(NC(=O)C3COc4ccccc4O3)cc2)C1 (stereo not drawn) | 925*
O=C(NCCCO)C(=O)NCCc1ccc(Cl)cc1 | -8
CC(=O)Nc1ccc(OCC(O)CN2C(C)(C)CC(O)CC2(C)C)cc1 (stereo not drawn) | 3
NC(=O)c1ccc(/C=N/O)nc1 | 0
COc1ccc(CNC(=S)Nc2cccc(C)c2C)cc1 | 0
COc1ccc(OCC(=O)Nc2ccccc2O)cc1 | 7
COc1cc(NC(=O)CSCC(=O)Nc2cccc(C(F)(F)F)c2)c(Cl)cc1Cl | -9
CN(CC(=O)N1CCCC1)S(=O)(=O)c1ccc(Cl)cc1 | 6
Cc1ccc(S(=O)(=O)Nc2ccc(S(=O)(=O)NC(C)(C)C)cc2)cc1 | 8
Cc1ccc(-c2ccc(CCC(=O)O)n2-c2ccc(O)cc2)cc1 | -9
COCCn1c(C)cc(C(=O)CSc2nc3ccccc3s2)c1C | 0
CCOCCCNC(=O)CN(Cc1ccc(Cl)cc1)S(C)(=O)=O | 189
Cc1nccn1CC(O)Cn1c2ccccc2c2ccccc21 (stereo not drawn) | 9
CN(CC(=O)NC1CCCCCCC1)S(=O)(=O)c1cnc[nH]1 | -7
SMILES | Insulin prom act
CCCCCCCCNC(=O)CCNC(=O)c1ccc(C(C)(C)C)cc1 | 0
O=C(Cn1c(C(F)(F)F)nc2ccccc21)c1ccc(F)cc1 | 84*
CC1(C)CC(=O)C(C=NCC2CCCO2)=C(O)C1 (stereo not drawn) | 108
CC(C)(C)c1ccc(/C=C/C(=O)N2CCCCC2)cc1 | 335*
COc1cccc(N(CC(=O)NCCSc2ccc(Cl)cc2)S(C)(=O)=O)c1 | 93*
Cc1sc2nc(SCC(=O)NCc3ccco3)n(CCc3ccccc3)c(=O)c2c1C | -6
Nc1nn(-c2ccccc2)nc1C(=O)OCc1ccccc1F | 8
CCc1nc(OCc2ccccc2)c2sc3nc4c(cc3c2n1)COC(C)(C)C4 | -7
COC(=O)CCc1nc2ccccc2[nH]c1=O | 8
O=C(COc1ccccc1)N1CCc2ccccc21 | -2
COc1cccc(CN2CCC(N(CCc3ccccc3)Cc3ccccc3)CC2)c1OC | -7
CC(C)(C)C(=O)CC(=O)Nc1ccc(Cl)c(N)c1 | 0
COCCCN(C(=O)Nc1cccc(Cl)c1)C(C)c1ccccn1 (stereo not drawn) | 642*
O=C(NCc1ccco1)C1CCCN1C(=O)NCc1ccccc1 (stereo not drawn) | 7
O=C(COc1ccc(S(=O)(=O)NC2CCCCC2)cc1Cl)NCc1ccc2c(c1)OCO2 | 100*
CS(=O)(=O)N(CC(=O)NCC1CCCO1)c1ccc(F)c(Cl)c1 (stereo not drawn) | -10
CCOC(=O)c1c(NC(=O)C2CCN(S(=O)(=O)c3cccs3)CC2)sc(C)c1C | 454*
Cc1ccc(OCCCC(=O)NCc2ccco2)c(C)c1 | 0
COc1cc(S(=O)(=O)Nc2cccc(C)c2)ccc1NC(=O)c1ccncc1 | -7
O=c1cnnc(N/N=C/C2CC=CCC2)[nH]1 (stereo not drawn) | 7
CCCCCC(=O)NNC1=NCC(Cc2cccc(Cl)c2)S1 (stereo not drawn) | 9
CC1CCN(C(=O)C2CCN(S(=O)(=O)c3cnc[nH]3)CC2)CC1 | 506*
Cc1cccc(C)c1N(CC(=O)N1CCN(c2ccccc2F)CC1)S(C)(=O)=O | 7
Cc1ccc(N/C(CSC(N)=O)=N\S(=O)(=O)c2ccc(C)cc2)cc1 | 0
Clc1ccc2c(c1)C(N1CCNCC1)Cc1ccccc1S2 (stereo not drawn) | 507*
COCCCn1cc(C(=O)c2cc(OC)ccc2OCC(=O)N2CCCCC2C)cc(C#N)c1=O (stereo not drawn) | 6
O=S(=O)(c1ccccc1Cl)N1CCCC1c1nc(-c2ccc(Cl)cc2)no1 (stereo not drawn) | 4
COc1ccc(CCn2c(C)nc3c(c(=O)c4ccccc4n3C)c2=O)cc1 | -3

Bioassay records from PubChem BioAssay.
